pEC50, pIC50: −log10 of the molar value.
Columns and labels:
HEK293 [1] = test: Cytotoxicity against human HEK293 cells assessed as inhibition of cell viability incubated for 24 hrs by cell titer-glo assay; settings: HEK293, 24 h
HEK293 [2] = test: Cytotoxicity against permeabilized HEK293 cells assessed as inhibition of cell viability incubated for 30 mins in presence of CRBN-tracer by nanoBRET assay; type: functional, cell-based, Homo sapiens
In short: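 Transfected HEK293 cells (NanoLuc-CRBN plus DDB1), thawed from frozen into phenol-red-free Opti-MEM (500,000 cells/mL). Wells held CRBN-tracer (7.5 nL) and 11-pt 3-fold titrations (50 uM top assay concentration); 18 uL cells added, then 2 uL 0.5 mg/mL digitonin, 30 min at room temperature. NanoBRET substrate 1:166, no extracellular inhibitor; BRET luminescence at 450-480 nm and 610-LP.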

HEK293 [3] = test: Cytotoxicity against human HEK293 cells assessed as inhibition of cell viability incubated for 30 mins in presence of CRBN-tracer by nanoBRET assay; type: functional, cell-based
[4] = biological target: Protein cereblon/Bromodomain-containing protein 4 (Homo sapiens, UniProt O60885+Q96SW2); test: PROTAC activity at […]/BRD4 in human HEK293T cells assessed as degradation of BRD4 incubated for 24 hrs by HiBiT assay; type: cell-based
Protein cereblon/Bromodomain-containing protein 4, sequence (Q96SW2 whole entry, looked up, other chains not shown): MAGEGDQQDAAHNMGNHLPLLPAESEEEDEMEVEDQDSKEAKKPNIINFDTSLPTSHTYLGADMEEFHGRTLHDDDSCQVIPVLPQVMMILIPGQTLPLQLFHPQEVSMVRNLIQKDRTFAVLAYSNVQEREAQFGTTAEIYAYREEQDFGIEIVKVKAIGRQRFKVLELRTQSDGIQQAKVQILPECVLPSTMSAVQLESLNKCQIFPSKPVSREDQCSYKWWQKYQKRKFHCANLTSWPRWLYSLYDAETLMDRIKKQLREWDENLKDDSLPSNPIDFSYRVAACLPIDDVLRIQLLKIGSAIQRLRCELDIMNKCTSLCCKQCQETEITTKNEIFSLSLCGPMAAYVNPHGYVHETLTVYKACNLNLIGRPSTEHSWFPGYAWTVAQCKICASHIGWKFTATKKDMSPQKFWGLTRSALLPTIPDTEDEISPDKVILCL

HEK293 [5] = test: Cytotoxicity against human HEK293 cells assessed as inhibition of cell viability at […] incubated for 30 mins by cell titer-glo assay relative to control; type: functional
[6] = biological target: Bromodomain-containing protein 4 (Homo sapiens) (UniProt O60885); test: Relative binding affinity to BRD4 (unknown origin)
HEK293 [7] = test: Cytotoxicity against human HEK293 cells assessed as inhibition of cell viability at 10 uM incubated for 30 mins by cell titer-glo assay relative to control; type: functional; settings: HEK293, 0.5 h
HEK293 [8] = test: Cytotoxicity against human HEK293 cells assessed as inhibition of cell viability at 12 uM incubated for 30 mins by cell titer-glo assay relative to control; type: functional; settings: HEK293, 0.5 h
[9] = Homo sapiens, HEK293, 0.5 h, read-out: Emax

DC50 [4] [µM] | relative binding affinity (RBA) [6] | Structure (SMILES) | pEC50 (HEK293 [1]) | pIC50 (HEK293 [2]; Homo sapiens, HEK293, 0.5 h) | pIC50 (HEK293 [3]; Homo sapiens, HEK293, 0.5 h) | Emax (HEK293 [5]; [9]) [%] | further results
> 50 | – | O=C(O)COc1cccc2c1C(=O)N(C1CCC(=O)NC1=O)C2=O (stereo not given) | < 4.30 | 6.08 | < 4.30 | 7.58 | –
> 50 | – | O=C1CCC(=O)N1O | < 4.30 | < 4.30 | < 4.30 | 10.8 | –
– | – | Cc1sc2c(c1C)C(c1ccc(Cl)cc1)=N[C@@H](CC(=O)NCCCCNC(=O)COc1cccc3c1C(=O)N(C1CCC(=O)NC1=O)C3=O)c1nnc(C)n1-2 (stereo in doubt; form 1) | – | 7.05 | – | – | pIC50 (HEK293 [3]; hek293): 5.66; Emax at 10 µM (HEK293 [7]): 25.2%
> 50 | – | O=C1CCC(N2C(=O)c3cccc(OCC(=O)ON4C(=O)CCC4=O)c3C2=O)C(=O)N1 (stereo not given) | < 4.30 | 5.98 | 5.13 | 11.9 | –
0.088 | 0.9 | Cc1ccc(C(=O)N(C)CCN2CCN(C(=O)C[C@@H]3N=C(c4ccc(Cl)cc4)c4c(sc(C)c4C)-n4c(C)nnc43)CC2)cc1N1CCC(=O)NC1=O | – | – | 5.35 | – | –
0.11 | 25 | Cc1sc2c(c1C)C(c1ccc(Cl)cc1)=N[C@@H](CC(=O)N[C@H]1C[C@H](N(C)C(=O)COc3cccc4c3C(=O)N(C3CCC(=O)NC3=O)C4=O)C1)c1nnc(C)n1-2 (stereo not given in full) | – | – | 7.05 | – | –
> 21.7 | – | Cc1ccc(C(=O)O)cc1N1CCC(=O)NC1=O | < 4.30 | 5.71 | < 4.30 | 7.84 | –
0.023 | 5 | Cc1ccc(C(=O)NCCOCCN(C)C(=O)C[C@@H]2N=C(c3ccc(Cl)cc3)c3c(sc(C)c3C)-n3c(C)nnc32)cc1N1CCC(=O)NC1=O | – | – | 5.49 | – | –
> 50 | – | Cc1ccc(C(=O)ON2C(=O)CCC2=O)cc1N1CCC(=O)NC1=O | < 4.30 | 5.22 | 4.65 | 9.24 | –
0.006 | 2.3 | Cc1sc2c(c1C)C(c1ccc(Cl)cc1)=N[C@@H](CC(=O)N1CCN(c3ncc(OC4CCN(C(=O)COc5cccc6c5C(=O)N(C5CCC(=O)NC5=O)C6=O)CC4)cn3)CC1)c1nnc(C)n1-2 (stereo not given in full) | – | – | 7.15 | – | –
7.1 | 9.6 | Cc1sc2c(c1C)C(c1ccc(Cl)cc1)=N[C@@H](CC(=O)N(C)CCOCCNC(=O)COc1cccc3c1C(=O)N(C1CCC(=O)NC1=O)C3=O)c1nnc(C)n1-2 (stereo not given in full) | – | – | 5.80 | – | –
0.02 | 0.9 | Cc1ccc(C(=O)N2CCC(Oc3cnc(N4CCN(C(=O)C[C@@H]5N=C(c6ccc(Cl)cc6)c6c(sc(C)c6C)-n6c(C)nnc65)CC4)nc3)CC2)cc1N1CCC(=O)NC1=O | – | – | 7.00 | – | –
0.241 | 25 | Cc1sc2c(c1C)C(c1ccc(Cl)cc1)=N[C@@H](CC(=O)N1CCN(CCN(C)C(=O)COc3cccc4c3C(=O)N(C3CCC(=O)NC3=O)C4=O)CC1)c1nnc(C)n1-2 (stereo not given in full) | – | – | 7.15 | – | –
– | – | Cc1sc2c(c1C)C(c1ccc(Cl)cc1)=N[C@@H](CC(=O)NCCCCNC(=O)COc1cccc3c1C(=O)N(C1CCC(=O)NC1=O)C3=O)c1nnc(C)n1-2 (stereo in doubt; form 2) | – | – | – | – | Emax at 12 µM (HEK293 [8]): 21.7%; pIC50 (HEK293 [2]; hek293): 7.25; pIC50 (HEK293 [3]; hek293): 6.03

Structure (SMILES) | DC50 [4] [µM] | relative binding affinity (RBA) [6] | pEC50 (HEK293 [1]) | pIC50 (HEK293 [2]; Homo sapiens, HEK293, 0.5 h) | pIC50 (HEK293 [3]; Homo sapiens, HEK293, 0.5 h) | Emax (HEK293 [5]; [9]) [%] | further results
Cc1sc2c(c1C)C(c1ccc(Cl)cc1)=N[C@@H](CC(=O)ON1C(=O)CCC1=O)c1nnc(C)n1-2 | > 50 | – | < 4.30 | < 4.30 | < 4.30 | 5.26 | –
Cc1ccc(C(=O)N(C)[C@H]2C[C@H](NC(=O)C[C@@H]3N=C(c4ccc(Cl)cc4)c4c(sc(C)c4C)-n4c(C)nnc43)C2)cc1N1CCC(=O)NC1=O | > 20 | 6.4 | – | – | 5.68 | – | –
Cc1sc2c(c1C)C(c1ccc(Cl)cc1)=N[C@@H](CC(=O)O)c1nnc(C)n1-2 | > 50 | – | < 4.30 | < 4.30 | < 4.30 | – | Emax (HEK293 [5]; 0.5 h): 14.23%

Source: ChEMBL document CHEMBL5120933, “Direct-to-Biology Accelerates PROTAC Synthesis and the Evaluation of Linker Effects on Permeability and Degradation” (ACS Med Chem Lett, 2022)
